# XBP1 UPR activ = activators of adaptive XBP1 UPR arm, primary screen, cell-based, CHO-XBP1 luciferase reporter, luminescence, uHTS; 0.33% of 330,000 active; IRE1-XBP1 UPR activation; percent of tunicamycin response, DMSO as zero; activation, % at 20 µM;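 active means versus positive control, 20 µM dose yields 30% or more activation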;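 further: 100% = tunicamycin at 10 µg/mL and 0% = DMSO only wells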
#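 Material: IRE1-XBP1 luciferase reporter CHO line / Quantity: one thousand reporter cells per well / Buffer or medium: F12 with 10% serum / Compound: 20 µM single concentration, DMSO 1% / Times: 6 h treatment, 37 °C / Detection: Steady-Glo luciferase glow luminescence, 10 min after reagent addition / Benchmarks: tunicamycin high, DMSO low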
# CSC inhib = cancer stem cell viability inhibitors, primary screen, luminescence | cancer stem cell-like cells viability | inhibition, % at 7.5 µM | 1.1% of 300,000 active; in the data active means inhibition above about 75%; tested in HMLE shEcad cells
# Beta apoptosis = inhibitors of cytokine-induced beta cell apoptosis, primary screen, luminescence. INS-1E cytokine-induced death, ATP luminescence, 48 h; percent of positive-control rescue, neutral wells zero. protection from apoptosis, % (test concentration not listed). 0.8% of 300,000 active;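 active means Every replicate reaches about 75%, or at least half do and their mean reaches it too, limit read from the data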;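 further: 0% = cytokine-treated negative control wells and 100% = positive control rescue; higher means more ATP so stronger rescue from cytokine killing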
# CHOP UPR activ = activators of apoptotic CHOP UPR arm, primary screen, cell-based, CHO-CHOP luciferase reporter, luminescence, uHTS. 0.34% of 330,000 active. activation, % at 10 µM. AID 449763, 2010. UPR activation; percent of tunicamycin response over DMSO baseline;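 active means at 10 µM dose, activation of 40% or more, normalized to positive control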;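 further: 100% = tunicamycin at 10 µg/mL and 0% = DMSO alone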
#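 System: CHO-CHOP luciferase reporter cell line | Buffer or medium: F12 medium containing 10% fetal bovine serum | Doses: One dose, 10 µM in 0.5% DMSO | Times: 6 h compound exposure at 37 °C after overnight seeding | Signal: Luciferase luminescence | Read-out: % activation vs tunicamycin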
# T cruzi inh = inhibitors of intracellular T. cruzi growth, primary screen, luminescence, NIH3T3 host cells | T. cruzi beta-gal in NIH3T3, 90 h | inhibition, % (concentration not given with the values) | 1.4% of 300,000 active;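 active means mean inhibition across valid replicates above about 55%, limit read from the data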;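 further: signal also drops with host cell toxicity which is not excluded here; 0% = plate median of DMSO wells and 100% = zero luminescence signal; higher percent means less beta-gal luminescence so fewer parasites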
#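 Incubation – ≥90 h infection period, 3 h prior cell attachment · System – NIH/3T3 fibroblasts plus reporter T. cruzi · Doses – compound pinned at 50 nL/well, DMSO · Read-out basis – percent inhibition of parasite-derived β-gal signal · Signal – luminescent β-galactosidase signal after 60 min lysis · Also added – 5000 T. cruzi trypomastigotes/well · Medium – Low-serum DMEM with 2% FBS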
# Mdm2-MdmX inh = inhibitors of human Mdm2-MdmX association, primary screen, cell-based, luminescence, split luciferase, SaOS-2, uHTS; SaOS-2 split-luciferase Mdm2/MdmX complementation; inhibition, % at 8 µM; 3% of 330,000 active; AID 485346, 2010;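 active means inhibition of at least 50% at 8 µM in the primary screen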
# Target sequence (O15151 whole entry, looked up): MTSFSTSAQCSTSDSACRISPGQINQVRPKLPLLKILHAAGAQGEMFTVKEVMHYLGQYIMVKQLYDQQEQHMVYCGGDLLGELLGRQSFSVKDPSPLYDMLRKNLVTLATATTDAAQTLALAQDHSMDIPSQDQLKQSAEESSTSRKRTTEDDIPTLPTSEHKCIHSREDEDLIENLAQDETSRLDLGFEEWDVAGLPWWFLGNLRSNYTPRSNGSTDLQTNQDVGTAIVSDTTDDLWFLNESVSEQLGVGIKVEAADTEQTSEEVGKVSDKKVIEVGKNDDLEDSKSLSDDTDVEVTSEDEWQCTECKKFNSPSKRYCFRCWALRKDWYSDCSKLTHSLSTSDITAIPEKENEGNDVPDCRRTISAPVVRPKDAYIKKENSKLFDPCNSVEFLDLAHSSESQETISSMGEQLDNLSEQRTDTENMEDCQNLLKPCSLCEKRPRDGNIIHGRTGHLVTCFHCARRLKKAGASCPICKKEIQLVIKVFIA
# Target sequence (Q00987 whole entry, looked up): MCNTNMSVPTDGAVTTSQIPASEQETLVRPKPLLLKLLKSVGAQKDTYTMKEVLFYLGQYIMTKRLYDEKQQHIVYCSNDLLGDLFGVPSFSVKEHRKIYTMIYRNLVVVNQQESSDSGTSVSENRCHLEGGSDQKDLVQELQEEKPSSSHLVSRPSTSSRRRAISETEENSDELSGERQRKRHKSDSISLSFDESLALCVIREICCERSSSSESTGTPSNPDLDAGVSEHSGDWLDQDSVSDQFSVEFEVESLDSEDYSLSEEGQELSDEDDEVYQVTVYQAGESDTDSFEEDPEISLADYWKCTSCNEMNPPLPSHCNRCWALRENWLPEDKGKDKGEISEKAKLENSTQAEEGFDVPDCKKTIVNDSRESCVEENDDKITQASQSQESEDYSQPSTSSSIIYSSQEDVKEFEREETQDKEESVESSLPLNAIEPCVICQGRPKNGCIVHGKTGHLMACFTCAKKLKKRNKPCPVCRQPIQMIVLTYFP
# Mdm2 MdmX conf = Mdm2-MdmX complex disruptors, retested hits, confirmation, luminescence, single concentration | Mdm2-MdmX binding, luminescent assay | inhibition, % at 8 µM | shares compounds with Mdm2-MdmX inh | 55% of 10,000 active; in the data active means inhibition above about 40%
# Full FLuc ctr = full-length luciferase signal inhibition, confirmation, counter-screen for Mdm2/MdmX interaction inhibitor project, cell-based, single concentration, SaOS-2. shares compounds with Mdm2-MdmX inh. SaOS-2 full-length luciferase counterscreen, luminescence. inhibition, % at 8 µM. 77% of 6,200 active. AID 504607, 2011;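 active means mean inhibition at 8 µM reaching about 37%, which flags the compound as non-specific, limit read from the data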;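 further: p53-null SaOS-2 cells with luciferase driven by a doxycycline-inducible promoter; compound on cells about two nights before reading with doxycycline added after day one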
# * hit, by the source's call; / = no result shown. An excerpt weighted towards active compounds, which were near 5% of everything screened.
SMILES,XBP1 UPR activ,CSC inhib,Beta apoptosis,CHOP UPR activ,T cruzi inh,Mdm2-MdmX inh,Mdm2 MdmX conf,Full FLuc ctr
COC(=O)c1cc(S(=O)(=O)N2CCN(Cc3ccccc3)CC2)cn1C,-2,/,-6,2,0,3,/,/
CN(C)CCCN(C(=O)c1ccc2ccccc2c1)c1nc2cc3c(cc2s1)OCO3,3,5,-20,1,30,77*,46*,61*
CC(OC(=O)CNC(=O)c1ccc2ccccc2c1)C(=O)NC1CCCCC1C (stereo not drawn),-1,2,3,0,-15,11,/,/
CCCn1c(CN2CCN(C(=O)OCC)CC2)nc2cc(NC(C)=O)ccc21,1,-6,-5,2,22,21,/,/
COc1cc(C(=O)Nc2ccc(C)cc2)c(-n2cnnn2)cc1OC,-2,-9,0,1,-12,-11,/,/
N=c1n(CCN2CCCCC2)c2ccccc2n1CC(O)COc1ccccc1 (stereo not drawn),-5,8,8,2,10,61*,38,81*
CS(=O)(=O)c1ccc2nc(NC(=O)CCS(=O)(=O)c3ccccc3)sc2c1,-2,29,-5,2,-2,78*,73*,84*
Cn1ncc(SCc2ccccc2)c(Cl)c1=O,-5,-7,6,2,-47,52*,18,/
Cc1nc2ccccc2c(=O)n1CCc1ccc(O)cc1,3,5,-8,2,-3,-22,/,/
O=C(OCn1ncc(Cl)c(Cl)c1=O)c1ccc(F)cc1,-5,/,102*,-11,63*,93*,100*,50*
Nc1ccc2nn(-c3cccc4ccccc34)nc2c1,5,-8,75*,17,6,53*,-1,/
COc1ccc(C(=O)Nc2ccccc2C(=O)NC(C(=O)NCc2ccco2)C(C)C)cc1 (stereo not drawn),-3,7,11,1,-12,74*,-9,/
COc1ccc(C(NC(=O)C(C)C)c2ccc3cccnc3c2O)cc1 (stereo not drawn),6,104*,104*,0,54,77*,83*,29
CCCNC(=O)Cn1nc([N+](=O)[O-])c([N+](=O)[O-])c1C,1,-8,-5,-2,14,1,/,/
COc1ccc(C(=O)c2c(C(F)(F)F)oc3c2C(=O)c2ccccc2C3=O)cc1OC,-5,102*,/,6,65*,86*,71*,6
Nc1c(C(=O)Nc2ccccc2)c2nc3ccccc3nc2n1CCCN1CCOCC1,1,98*,2,4,27,67*,29,/
COc1ccc(OC)c(Nc2nc(-c3c(C)nc4ncccn34)cs2)c1,14,-2,3,-1,2,76*,34,85*
CCc1ccc(C(=O)NCc2cnn(C)c2)s1,10,-11,0,1,-3,-31,/,/
CCC(C)(C)c1ccc(OCCCC[n+]2ccc(C)cc2)c(C(C)(C)CC)c1,19,106*,115*,0,35,98*,97*,53*
COc1ccc(OCC(=O)N2N=C(C)CC2(O)C(F)(F)F)cc1 (stereo not drawn),-1,15,1,0,-11,8,/,/
CC(C)c1ccc(N(CC(=O)NCc2ccco2)C(=O)CCC(=O)Nc2nccs2)cc1,5,1,0,0,10,30,/,/
CCc1ccc2c(CN(C)Cc3ccccc3OC)cc(=O)oc2c1,3,21,-3,2,8,-36,/,/
COc1ccccc1C(=O)/C=C/c1ccc(N2CCCCC2)c([N+](=O)[O-])c1,4,/,/,10,26,99*,37,70*
CCN1C(=O)[C@H]2[C@@H](c3ccc(C)cc3)N3C(=O)N(c4ccc(OC)cc4)C(=O)[C@@]3(C)[C@H]2C1=O,-1,-12,0,0,-10,22,/,/
c1ccc2c(c1)CCN(C1=Nc3cccc4cccc1c34)C2,-3,/,/,3,/,-33,/,/
SMILES,XBP1 UPR activ,CSC inhib,Beta apoptosis,CHOP UPR activ,T cruzi inh,Mdm2-MdmX inh,Mdm2 MdmX conf,Full FLuc ctr
COc1ccc(C2C(Oc3ccccc3)C(=O)N2c2ccc(C)c(C)c2)cc1OC (stereo not drawn),-1,11,5,-2,30,7,/,/
COc1ccc(-c2nnc(Sc3nc4ccccc4o3)c3ccccc23)cc1,-1,42,-3,0,17,66*,42*,68*
O=C(/C=C/c1cccc([N+](=O)[O-])c1)N1CCN(c2ccccn2)CC1,-7,-15,1,-1,22,-13,/,/
C=CCOc1ccc(/C=C(\C#N)C(=O)Nc2ccccn2)cc1,3,-7,-3,7,-15,-1,/,/
O=c1cc(-c2ccc3c(c2)OCO3)oc2ccccc12,2,-3,3,4,5,-58,/,/
Cc1ccc(O)c(/C=N/NC(=O)Cc2ccc(Cl)cc2)c1,0,22,/,0,-1,64*,51*,34
COc1ccc(Cl)cc1-c1nc(-c2ccc(Br)o2)no1,4,0,3,2,-10,51*,20,/
C[C@@H]1C=C(C(=O)NCc2nc3ccccc3[nH]2)O[C@H](OCCCCO)C1,-1,7,-8,0,-2,4,/,/
CCOC(=O)/C(=C\c1cccnc1)C(=O)c1cc(C(C)=O)c(Nc2ccccc2)s1,-15,97*,105*,-11,54,97*,99*,52*
CCCc1nc2oc3c(NCCCN(C)C)ncnc3c2c2c1CCCC2,4,54,0,1,25,100*,85*,52*
CCCCn1c(N)c(N(CC(C)C)C(=O)CCC2CCCCC2)c(=O)[nH]c1=O,2,7,-3,2,6,21,/,/
Cn1c(SCC(=O)N2CCCC2=O)nnc1-c1ccccc1F,-3,2,-4,0,-12,21,/,/
Cn1c(-c2ccccc2F)cc2onc(-c3ccccc3)c2c1=O,-2,-2,7,0,/,-18,/,/

# Bioassay records from PubChem BioAssay.
